From ChEMBL document CHEMBL4715833, “Design, synthesis, in-vitro, in-vivo and in-silico studies of pyrrolidine-2,5-dione derivatives as multitarget anti-inflammatory agents” (Eur J Med Chem, 2020)

Experiments:
[1] = target: T1, Prostaglandin G/H synthase 1 (Ovis aries, UniProt P05979); assay: Inhibition of sheep COX1 using arachidonic acid as substrate preincubated for 5 mins followed by substrate addition and measured after 5 mins by UV-visible spectrophotometric method
T1 sequence (P05979 whole entry): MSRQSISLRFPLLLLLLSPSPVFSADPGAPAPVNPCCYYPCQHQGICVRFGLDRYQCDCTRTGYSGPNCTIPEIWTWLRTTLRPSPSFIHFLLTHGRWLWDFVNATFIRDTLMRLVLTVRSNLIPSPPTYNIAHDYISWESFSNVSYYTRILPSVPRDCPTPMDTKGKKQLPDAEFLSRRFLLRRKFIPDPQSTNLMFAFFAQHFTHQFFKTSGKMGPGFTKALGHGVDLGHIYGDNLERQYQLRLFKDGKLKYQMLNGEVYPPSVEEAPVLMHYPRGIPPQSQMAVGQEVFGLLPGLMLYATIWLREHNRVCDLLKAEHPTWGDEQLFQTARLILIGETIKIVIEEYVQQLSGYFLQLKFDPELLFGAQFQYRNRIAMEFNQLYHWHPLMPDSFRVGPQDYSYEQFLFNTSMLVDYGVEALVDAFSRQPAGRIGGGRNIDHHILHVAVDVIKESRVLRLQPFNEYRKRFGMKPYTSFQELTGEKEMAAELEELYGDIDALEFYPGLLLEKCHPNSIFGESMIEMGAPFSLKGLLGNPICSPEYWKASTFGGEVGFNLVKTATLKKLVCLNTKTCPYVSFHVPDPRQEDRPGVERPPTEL
How it was run: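 Enzymes activated for 5 min on ice with cofactor solution of 0.9 mM glutathione, hematin and 0.24 mM TMPD in 0.1 M Tris-HCl pH 8.0; COX-2 at 300 units/ml. Reaction started with 30 mM arachidonic acid stock, run 5 min, absorbance read at 570 nm. IC50 taken from inhibition-vs-concentration plots as means of three determinations. SI = IC50(COX-1)/IC50(COX-2).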

[2] = Inhibition of trypsin (unknown origin) using casein as substrate preincubated for 5 mins followed by substrate addition and measured after 20 mins; design: species or system Homo sapiens
How it was run: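 Trypsin 0.06 mg/ml in 20 mM Tris-HCl pH 7.4 with compound at 31.25–1000 µg/ml, 5 min at 37 °C. 0.8% (w/v) casein added, 20 min further, stopped with 70% perchloric acid. After centrifugation, supernatant absorbance read at 217 nm against buffer blank. % inhibition against control; IC50 from plot; three runs.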

[3] = Acute toxicity in Swiss albino mouse assessed as mortality at 1000 mg/kg, ip administered as single dose measured after 24 hrs; type: organism-based; settings: in vivo
How it was run: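 Swiss albino mice of either sex (30-35 g), housed at 22-25 °C with 12 h light/dark and free food and water. Single i.p. dose; the saline control got 10 mL/kg. Deaths were counted 24 h after dosing. Dose table lists groups of 8 male and 8 female mice given 5 to 2000 mg/kg.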

[4] = Acute toxicity in Swiss albino mouse assessed as clinical changes in respiratory rate at 1000 mg/kg, ip administered as single dose measured after 4 hrs; type: organism-based; settings: in vivo
How it was run: (§1)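 Swiss albino mice of either sex (30-35 g), kept at 22-25 °C on a 12 h light/dark cycle with free food and water. Single i.p. dose; controls received normal saline 10 mL/kg. Animals were watched at random for allergic or abnormal behavioural signs during the first 4 h.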

[5] = Acute toxicity in Swiss albino mouse assessed as clinical changes in salivation at 1000 mg/kg, ip administered as single dose measured after 4 hrs; type: organism-based; settings: in vivo; how it was run: as §1
[6] = Acute toxicity in Swiss albino mouse assessed as clinical changes in piloerection at 1000 mg/kg, ip administered as single dose measured after 4 hrs; type: organism-based; settings: in vivo; how it was run: as §1
[7] = Acute toxicity in Swiss albino mouse assessed as clinical changes in perspiration at 1000 mg/kg, ip administered as single dose measured after 4 hrs; type: organism-based; settings: in vivo; how it was run: as §1
[8] = Acute toxicity in Swiss albino mouse assessed as changes in central nervous system at 1000 mg/kg, ip administered as single dose measured after 4 hrs; type: organism-based; settings: in vivo; how it was run: as §1
[9] = Acute toxicity in Swiss albino mouse assessed as ptosis at 1000 mg/kg, ip administered as single dose measured after 4 hrs; type: organism-based; settings: in vivo; how it was run: as §1
[10] = Acute toxicity in Swiss albino mouse assessed as change in gait at 1000 mg/kg, ip administered as single dose measured after 4 hrs; type: organism-based; settings: in vivo; how it was run: as §1
[11] = Acute toxicity in Swiss albino mouse assessed as drowsiness at 1000 mg/kg, ip administered as single dose measured after 4 hrs; type: organism-based; settings: in vivo; how it was run: as §1
[12] = Acute toxicity in Swiss albino mouse assessed as convulsion at 1000 mg/kg, ip administered as single dose measured after 4 hrs; type: organism-based; settings: in vivo; how it was run: as §1
[13] = Acute toxicity in Swiss albino mouse assessed as tremor at 1000 mg/kg, ip administered as single dose measured after 4 hrs; type: organism-based; settings: in vivo; how it was run: as §1
Mus musculus [14] = assay: Antiinflammatory activity against carrageenan-induced paw edema in Swiss mouse assessed as inhibition of paw edema at 50 mg/kg administered 30 mins prior to carrageenan challenge and measured after 1 hr by […]-method (reference value: 7.66 +/- 3.753%); type: functional; settings: 1.5 h, time 90 min
Mus musculus [15] = assay: Antiinflammatory activity against carrageenan-induced paw edema in Swiss mouse assessed as inhibition of paw edema at 25 mg/kg administered 30 mins prior to carrageenan challenge and measured after 2 hrs by […]-method (reference value: 7.39 +/- 2.475%); type: functional; settings: time 2.5 hrs
Mus musculus [16] = assay: Antiinflammatory activity against carrageenan-induced paw edema in Swiss mouse assessed as inhibition of paw edema at 50 mg/kg administered 30 mins prior to carrageenan challenge and measured after 2 hrs by […]-method (reference value: 7.39 +/- 2.475%); type: functional; settings: time 2.5 hrs
Mus musculus [17] = assay: Antiinflammatory activity against carrageenan-induced paw edema in Swiss mouse assessed as inhibition of paw edema at 25 mg/kg administered 30 mins prior to carrageenan challenge and measured after 3 hrs by […]-method (reference value: 11.41 +/- 3.069%); type: functional; settings: time 3.5 hrs
Mus musculus [18] = assay: Antiinflammatory activity against carrageenan-induced paw edema in Swiss mouse assessed as inhibition of paw edema at 50 mg/kg administered 30 mins prior to carrageenan challenge and measured after 3 hrs by […]-method (reference value: 11.41 +/- 3.069%); type: functional; settings: time 3.5 hrs
Mus musculus [19] = assay: Antiinflammatory activity against carrageenan-induced paw edema in Swiss mouse assessed as inhibition of paw edema at 100 mg/kg administered 30 mins prior to carrageenan challenge and measured after 3 hrs by […]-method (reference value: 11.41 +/- 3.069%); type: functional; settings: time 3.5 hrs
Mus musculus [20] = assay: Antiinflammatory activity against carrageenan-induced paw edema in Swiss mouse assessed as inhibition of paw edema at 100 mg/kg administered 30 mins prior to carrageenan challenge and measured after 4 hrs by […]-method (reference value: 14.46 +/- 1.568%); type: functional; settings: time 4.5 hrs
Mus musculus [21] = assay: Antiinflammatory activity against carrageenan-induced paw edema in Swiss mouse assessed as inhibition of paw edema at 25 mg/kg administered 30 mins prior to carrageenan challenge and measured after 5 hrs by […]-method (reference value: 7.31 +/- 3.204%); type: functional; settings: time 5.5 hrs
Mus musculus [22] = assay: Antiinflammatory activity against carrageenan-induced paw edema in Swiss mouse assessed as inhibition of paw edema at 50 mg/kg administered 30 mins prior to carrageenan challenge and measured after 5 hrs by […]-method (reference value: 7.31 +/- 3.204%); type: functional; settings: time 5.5 hrs

Row | Structure (SMILES) | IC50 [1] [µM] | IC50 [2] [µM] | Activity [3] | Activity [4] | Activity [5] | Activity [6] | Activity [7] | Activity [8] | Activity [9] | Activity [10] | Activity [11] | Activity [12] | Activity [13] | inhibition in vivo at 50 mg/kg (Mus musculus [14]) [%] | inhibition in vivo at 25 mg/kg (Mus musculus [15]) [%] | inhibition in vivo at 50 mg/kg (Mus musculus [16]) [%] | inhibition in vivo at 25 mg/kg (Mus musculus [17]) [%] | inhibition in vivo at 50 mg/kg (Mus musculus [18]) [%] | inhibition in vivo at 100 mg/kg (Mus musculus [19]) [%] | inhibition in vivo at 100 mg/kg (Mus musculus [20]) [%] | also measured
1 | Cc1ccc(C(=O)CC2CC(=O)N(c3ccc(S(N)(=O)=O)cc3)C2=O)cc1 (centres undefined) | 30.9 | 15.3 | Non-Toxic | Non-Toxic | Non-Toxic | Non-Toxic | Non-Toxic | Non-Toxic | Non-Toxic | Non-Toxic | Non-Toxic | Non-Toxic | Non-Toxic | 51.5 | 53 | 57.3 | 51.5 | 54.2 | 61.6 | 66.1 | inhibition in vivo at 25 mg/kg (Mus musculus [21]): 56.6%; inhibition in vivo at 50 mg/kg (Mus musculus [22]): 59.3%
2 | O=C1CCCCC1C1CC(=O)N(Cc2ccccc2)C1=O (centres undefined) | 62.6 | 17.5 | Non-Toxic | Non-Toxic | Non-Toxic | Non-Toxic | Non-Toxic | Non-Toxic | Non-Toxic | Non-Toxic | Non-Toxic | Non-Toxic | Non-Toxic | 34.5 | 28.3 | 37.4 | 23.3 | 41.1 | 51.6 | 49.7 | inhibition in vivo at 25 mg/kg (Mus musculus [21]): 23.4%; inhibition in vivo at 50 mg/kg (Mus musculus [22]): 47.8%
